Source: ChEMBL document CHEMBL4177676, “Discovery of new antimalarial agents: Second-generation dual inhibitors against FP-2 and PfDHFR via fragments assembely” (Bioorg Med Chem, 2017)
Activity calls are given as the source filed them. No cut-off for these calls is given here.

What was measured:
[1] = system: Plasmodium falciparum; test: Antimalarial activity against mid-ring stage of chloroquine-resistant Plasmodium falciparum Dd2 infected in human O-positive erythrocytes at 20 uM after 72 hrs by SYBR Green I dye-based fluorescence assay; assay type: functional
[2] = system: Plasmodium falciparum; test: Antimalarial activity against mid-ring stage of multidrug-sensitive Plasmodium falciparum 3D7 infected in human O-positive erythrocytes at 20 uM after 72 hrs by SYBR Green I dye-based fluorescence assay; assay type: functional
[3] = target: T1, Falcipain 2 (Plasmodium falciparum) (UniProt Q9N6S8); test: Inhibition of Plasmodium falciparum FP2 at 10 uM using Z-Leu-Arg-AMC as substrate preincubated for 30 min followed by substrate addition measured after 30 mins by spectrofluorimetric method
T1 sequence (whole entry): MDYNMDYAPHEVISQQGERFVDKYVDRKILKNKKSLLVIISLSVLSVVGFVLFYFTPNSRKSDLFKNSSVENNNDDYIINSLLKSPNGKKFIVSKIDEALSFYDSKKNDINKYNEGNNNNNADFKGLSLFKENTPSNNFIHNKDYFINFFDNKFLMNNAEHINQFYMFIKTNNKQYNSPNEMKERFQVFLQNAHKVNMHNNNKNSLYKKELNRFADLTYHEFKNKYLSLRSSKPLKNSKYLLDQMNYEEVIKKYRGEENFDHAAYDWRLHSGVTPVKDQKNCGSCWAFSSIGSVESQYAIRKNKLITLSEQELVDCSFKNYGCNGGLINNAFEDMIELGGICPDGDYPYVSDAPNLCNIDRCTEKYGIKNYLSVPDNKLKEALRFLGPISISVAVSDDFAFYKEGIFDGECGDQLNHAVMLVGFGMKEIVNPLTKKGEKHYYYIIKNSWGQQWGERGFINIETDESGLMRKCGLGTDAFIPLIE
Summary of the method: (§1)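 FP-2 (30 nM) was preincubated 30 min at room temperature with compound in 100 mM sodium acetate, 10 mM DTT, pH 5.5, with DMSO at most 1%. The fluorescence increase was then monitored for 30 min at room temperature. Percent inhibition was screened at 10 µM. IC50 values were fitted from percent inhibition versus concentration, using three independent experiments.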

[4] = target: T2, Bifunctional dihydrofolate reductase-thymidylate synthase (Plasmodium falciparum K1, UniProt P13922); test: Inhibition of Plasmodium falciparum DHFR
T2 sequence (P13922 whole entry): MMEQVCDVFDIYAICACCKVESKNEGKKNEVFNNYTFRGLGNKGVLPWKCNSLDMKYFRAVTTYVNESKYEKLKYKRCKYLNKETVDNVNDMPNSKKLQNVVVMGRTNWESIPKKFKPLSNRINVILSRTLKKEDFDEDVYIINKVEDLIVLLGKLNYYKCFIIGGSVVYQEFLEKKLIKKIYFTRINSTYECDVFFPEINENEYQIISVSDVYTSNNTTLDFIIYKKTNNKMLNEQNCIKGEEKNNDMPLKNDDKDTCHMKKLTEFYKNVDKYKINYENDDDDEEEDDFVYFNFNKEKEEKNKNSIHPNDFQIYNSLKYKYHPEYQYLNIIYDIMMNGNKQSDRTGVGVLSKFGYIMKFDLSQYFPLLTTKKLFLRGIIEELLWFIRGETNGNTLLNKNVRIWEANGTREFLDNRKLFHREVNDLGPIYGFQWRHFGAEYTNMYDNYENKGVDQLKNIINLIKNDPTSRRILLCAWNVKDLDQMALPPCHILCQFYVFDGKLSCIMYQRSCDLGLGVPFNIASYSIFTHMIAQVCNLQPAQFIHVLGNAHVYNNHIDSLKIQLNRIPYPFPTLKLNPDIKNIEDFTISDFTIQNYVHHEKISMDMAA
Summary of the method: (§2)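 Purified PfDHFR was preincubated with graded compound concentrations for 15 min on ice in 100 uM NADPH, 50 mM TES pH 7.0, 1 mM EDTA, 75 mM 2-mercaptoethanol and 1 mg/mL BSA. DHF was then added to start the reaction, and NADPH oxidation was followed at 340 nm. IC50 came from percent-inhibition versus concentration plots, three independent experiments.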

[5] = target: T2, Bifunctional dihydrofolate reductase-thymidylate synthase; test: Inhibition of Plasmodium falciparum DHFR using DHF as substrate preincubated for 15 mins followed DHF addition measured after 15 mins by spectrophotometric method; summary of the method: as §2
[6] = target: Bifunctional dihydrofolate reductase-thymidylate synthase (Plasmodium falciparum K1) (UniProt P13922); test: Inhibition of Plasmodium falciparum DHFR at 10 uM using DHF as substrate preincubated for 15 mins followed DHF addition measured after 15 mins by spectrophotometric method
Chain of Bifunctional dihydrofolate reductase-thymidylate synthase (Plasmodium falciparum K1) (P13922 whole entry, looked up): as the sequence (P13922 whole entry) above
Summary of the method: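 Purified P. falciparum DHFR was preincubated 15 min on ice with compound in 100 uM NADPH, 50 mM TES pH 7.0, 1 mM EDTA, 75 mM 2-mercaptoethanol and 1 mg/mL BSA. DHF was then added to start the reaction. NADPH oxidation was followed at 340 nm, and percent inhibition was taken at 10 µM.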

[7] = target: T3, Falcipain 2 (Plasmodium falciparum, UniProt Q9N6S8); test: Inhibition of Plasmodium falciparum FP2; summary of the method: as §1
T3 sequence (Q9N6S8 whole entry): T1 sequence (whole entry)

[8] = target: T3, Falcipain 2; test: Inhibition of Plasmodium falciparum FP2 using Z-Leu-Arg-AMC as substrate preincubated for 30 min followed by substrate addition measured after 30 mins by spectrofluorimetric method; summary of the method: as §1
[9] = system: Plasmodium falciparum; test: Antimalarial activity against mid-ring stage of multidrug-sensitive Plasmodium falciparum 3D7 infected in human O-positive erythrocytes after 72 hrs by SYBR Green I dye-based fluorescence assay; assay type: functional, organism-based; conditions: 3D7, 72 h
Summary of the method: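 Cultures were synchronised with 5% sorbitol to over 80% rings, and parasites at mid-ring stage (6–10 h post-invasion) were used at 1% parasitemia and 2% hematocrit. […] Growth ran 72 h at 37 °C under 5% CO₂, 5% O₂, 90% N₂. Cells were lysed in saponin/Triton X-100 buffer with 5X SYBR Green I, kept 2 h in the dark, and fluorescence was read at 485/535 nm.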

[10] = system: Plasmodium berghei; test: In vivo antimalarial activity against Plasmodium berghei ANKA infected in BALB/c mouse assessed as reduction in parasitemia at 20 mg/kg, po administered daily for 4 days by Giemsa staining-based method; assay type: functional, organism-based
Summary of the method: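 BALB/c mice were infected with P. berghei ANKA. Starting 24 h later, they received 20 mg/kg test compound or control orally once daily for 4 days. Parasitemia was counted on Giemsa-stained blood smears every day over 10 days.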

[11] = system: Plasmodium falciparum; test: Antimalarial activity against mid-ring stage of chloroquine-resistant Plasmodium falciparum Dd2 infected in human O-positive erythrocytes after 72 hrs by SYBR Green I dye-based fluorescence assay; assay type: functional, organism-based; conditions: Dd2, 72 h
Summary of the method: (§3)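 Sorbitol-synchronised (>80% ring) […] cultures were used at the mid-ring stage (6-10 h post-invasion), at 1% parasitemia and 2% hematocrit, with serial compound dilutions (Dd2 top concentration 10 µM). Incubation was 72 h at 37 °C under 5% CO₂/5% O₂/90% N₂. Cells were then lysed with saponin/Triton X-100 buffer containing 5X SYBR Green I, kept 2 h in the dark, and read at ex 485/em 535 nm.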

[12] = system: Plasmodium falciparum; test: Antimalarial activity against mid-ring stage of Plasmodium falciparum Fab9 infected in human O-positive erythrocytes after 72 hrs by SYBR Green I dye-based fluorescence assay; assay type: functional, organism-based; conditions: Fab9, 72 h; summary of the method: as §3
[13] = system: Plasmodium falciparum; test: Antimalarial activity against mid-ring stage of Plasmodium falciparum GB4 infected in human O-positive erythrocytes after 72 hrs by SYBR Green I dye-based fluorescence assay; assay type: functional, organism-based; conditions: GB4, 72 h; summary of the method: as §3

Compound	inhibition [3]	IC50 [5]	inhibition [6]	IC50 [8]	further results
CCc1nnc(NC(=O)CCc2ccc(S(=O)(=O)Nc3ccc(F)cc3)cc2)s1	64.7%	6300 nM	59.2%	7000 nM	Activity [1]: 6.2%; Activity [2]: 7.9%; IC50 [4]: 6300 nM; IC50 [7]: 7000 nM
Nc1nc(N)c2cc(NCc3ccc(CCNC(=O)c4ccc([N+](=O)[O-])cc4)cc3)ccc2n1	67%	55.6 nM	94.7%	10000 nM	IC50 [9]: 105 nM
COc1cc(OC)cc(C(=O)NCCc2ccc(CNc3ccc4nc(N)nc(N)c4c3)cc2)c1	41.1%	32.1 nM	100%		
CC1(C)N=C(N)N=C(N)N1OCCCOc1cc(Cl)c(Cl)cc1Cl					IC50 [4]: 0.57 nM
Nc1nc(N)c2cc(NCc3ccc(CCNC(=O)CCc4ccccc4)cc3)ccc2n1	55.2%	185 nM	98.6%	4900 nM	
COc1cccc(C(=O)NCCc2ccc(CNc3ccc4nc(N)nc(N)c4c3)cc2)c1	52.6%	39.6 nM	96.8%	6200 nM	IC50 [9]: 60.5 nM; Activity [10]: Active; IC50 [11]: 2200 nM
Nc1nc(N)c2cc(NCc3ccc(CCNC(=O)c4ccccc4F)cc3)ccc2n1	44.6%	180 nM	100%		
CC(C)(C)C1CCC(C(=O)NCCc2ccc(CNc3ccc4nc(N)nc(N)c4c3)cc2)CC1 (stereo not given)	55.8%	290 nM	99.9%	7400 nM	
Nc1nc(N)c2cc(NCc3ccc(CCNC(=O)c4cccc(F)c4)cc3)ccc2n1	49.8%	50.6 nM	98.5%		
CCc1nc(N)nc(N)c1-c1ccc(Cl)cc1 [PYRIMETHAMINE]					Activity [10]: Active; IC50 [11]: > 10000 nM
C[C@@H]1CC[C@H]2[C@@H](C)C(=O)O[C@@H]3O[C@@]4(C)CC[C@@H]1[C@]32OO4 [ARTEMISININ]					IC50 [9]: 4.1 nM; IC50 [12]: 5.2 nM; IC50 [13]: 2.2 nM; Activity [10]: Active
Nc1nc(N)c2cc(NCc3ccc(CCNC(=O)c4ccc5c(c4)OCCO5)cc3)ccc2n1	34.9%	80.9 nM	100%		
Nc1nc(N)c2cc(NCc3ccc(CCNC(=O)C4CCCCC4)cc3)ccc2n1	66.6%	226 nM	96%	7700 nM	
CC(C)C[C@H](NC(=O)[C@@H]1O[C@H]1C(=O)O)C(=O)NCCCCN=C(N)N				57.2 nM	
COc1ccc(C(=O)NCCc2ccc(CNc3ccc4nc(N)nc(N)c4c3)cc2)cc1OC	31.3%	61.1 nM	100%		
